# Assay results from different studies.
# Lines come from different studies, so protocols differ.
# Target: Mitogen-activated protein kinase 10 (MAPK10, Homo sapiens, UniProt P53779)
Structure (SMILES),read-out,action,method,concentration,endpoint,value
Cc1cc(NC(=O)c2cccc3cc(-c4cccc5[nH]nc(N)c45)ccc23)ccc1F,enzyme activity,inhibitor,,0.1 µM,activity vs control,102%
COc1cc(Cl)c(C(=O)N[C@@H](CN[C@H]2CC[C@@H](N)CC2)Cc2ccc(C#N)cc2)cc1-c1ccc(CN[C@H](C)c2ccc(C)cc2)o1,enzyme activity,inhibitor,,1 µM,remaining activity,93%
FC(F)(F)Oc1cccc(-c2cnc3ccc(-c4ccncc4)nn23)c1,enzyme activity,inhibitor,radiometric,5 µM,activity vs control,81%
FC(F)c1nc2ccccc2n1-c1nc(N2CCOCC2)nc(N2CCOCC2)n1,enzyme activity,inhibitor,,10 µM,remaining activity,88%
C[C@@]1(Cc2ccc(C#N)cc2)C(=O)N(c2cc(Cl)cc(Cl)c2)c2ncc(C(=O)NC3(c4nc(C5CCC5)no4)CC3)n21,cell-free assay,,competition with immobilised ligand,1 µM,remaining binding,100%
CC/C(=N\NC(=O)NCc1cccc(O)c1)c1ccc(O)c(C)c1O,enzyme activity,inhibitor,,0.1 µM,inhibition,-5%
COc1cc(Nc2cnc(C#N)c(O[C@H](C)CN(C)C)n2)ncc1-c1cnn(C)c1,enzyme activity,inhibitor,radiometric,1 µM,remaining activity,113%
Cc1ccc(C(=O)Nc2ccc(CN3CCN(C)CC3)c(C(F)(F)F)c2)cc1C#Cc1cnc2cccnn12,enzyme activity,inhibitor,,23.5 nM,remaining activity,85%
COc1cc(-c2cc(-c3ccc(N4CCNCC4)cc3)cnc2C)cc(OC)c1OC,enzyme activity,inhibitor,,1 µM,inhibition,3%
O=C1Nc2ccc(Cl)cc2C1=Cc1cc(Cl)c(O)c(Cl)c1,cell-free assay,,,0.5 µM,remaining signal,98.8%
CC(C)(O)[C@H]1CC[C@H](Nc2ccc3ncc(-c4cccc(C(F)(F)F)c4)n3n2)CC1,enzyme activity,inhibitor,,1 µM,remaining activity,107%
CNC(=O)c1cc(Oc2ccc(NC(=O)Nc3ccc(Cl)c(C(F)(F)F)c3)cc2)ccn1,enzyme activity,inhibitor,,0.3 µM,inhibition,9%
CS(=O)(=O)c1cc(C2(NC(=O)c3cncc4c3cnn4-c3ccc(F)cc3)CC2)ccn1,cell-free assay,,competition with immobilised ligand,1 µM,remaining binding,100%
Cc1ccc(NC(=O)c2ccc(C)c(C(F)(F)F)c2)cc1C#Cc1nn(C2CCC(O)CC2)c2ncnc(N)c12 (stereo not drawn),cell-free assay,,,10 µM,remaining signal,40%
CC(=O)N1CCC(c2ccc(C(=O)NC3=NCCN3)cc2C(F)(F)F)CC1,cell-free assay,,competition with immobilised ligand,1 µM,remaining binding,100%
N#CCCc1ccc2c(c1)-c1[nH]c3ccc([N+](=O)[O-])cc3c1CC(=O)N2,cell-free assay,,,0.5 µM,remaining signal,93.3%
Cc1c(NC(=O)c2cc(C(N)=O)nc3cc(F)ccc23)c(C(F)(F)F)nn1Cc1ccc(C(C)(C)C)cc1,cell-free assay,,competition with immobilised ligand,1 µM,remaining binding,100%
Cc1sc(C(=O)NC2COC2)cc1-n1cc(NC(=O)Nc2c(F)cccc2Cl)cn1,enzyme activity,inhibitor,,10 µM,remaining activity,10.5%
CCC(=O)N[C@@H]1CC[C@H](C(=O)N(C)c2ccc(-c3nc4ccccc4o3)cc2)C1,cell-free assay,,competition with immobilised ligand,1 µM,remaining binding,100%
COc1cc2ncnc(Nc3ccc(Oc4ccccc4)cc3C)c2cc1OC,enzyme activity,inhibitor,,1 µM,inhibition,5%
CS(=O)(=O)N1CCCC(NC(=O)[C@H](CCC2CCCCC2)NC(=O)c2ccc(CNc3ncnc4c3nnn4-c3ccccc3)cc2)C1 (stereo partly drawn),cell-free assay,,competition with immobilised ligand,0.1 µM,remaining binding,100%
CC(C)(C)c1nc2c(s1)c1nc(N)ncc1c1ccc(NS(=O)(=O)c3c(F)cccc3F)c(F)c12,enzyme activity,inhibitor,radiometric,1 µM,remaining activity,70%
CCS(=O)(=O)c1cc2cc(C[C@@](O)(CC(C)(C)c3ccc(F)cc3C(N)=O)C(F)(F)F)[nH]c2cn1,cell-free assay,,competition with immobilised ligand,1 µM,remaining binding,100%
Nc1ncnc2c1ncn2[C@@H]1O[C@H](COP(=O)(O)OP(=O)(O)OP(=O)(O)O)[C@@H](O)[C@H]1O,thermal stability,,DSF,2 µM,ΔTm,~4.6 °C
